# Measured values gathered from unrelated publications.
# Lines come from different studies, so protocols differ.
# Target: Serine/threonine-protein kinase PAK 1 (PAK1, Homo sapiens, UniProt Q13153)
Compound,read-out,mode,technique,concentration,measurement,result
Cc1nn(C)cc1-c1nc2c(N3CCN(Cc4ccc(Cl)cc4)CC3)c(Cl)cnc2[nH]1,binding,,competition with immobilised ligand,1 µM,remaining binding,100%
Cn1cc(-c2cccc(N3CCc4c(sc5c4CC(C)(C)C5)C3=O)c2CO)cc(Nc2ccncn2)c1=O,enzyme activity,inhibitor,,1 µM,inhibition,9%
Cn1cncc1[C@@](O)(COc1ccc(C#N)cc1-c1ccc(OC(F)(F)F)cc1)c1ccc(C#N)cc1,cell-free assay,,competition with immobilised ligand,1 µM,remaining binding,100%
C#Cc1n[nH]c2c(-c3cn([C@@H](C)c4ccccc4)c(=O)[nH]c3=O)cc(F)cc12,enzyme activity,inhibitor,,0.1 µM,inhibition,5.7%
O=c1[nH]c2ccccc2n1C1CCN(Cc2ccc(-c3[nH]c4cc5ncnc5cc4nc3-c3ccccc3)cc2)CC1,cell-free assay,,,0.5 µM,remaining signal,90.6%
N#CC1(c2ccccn2)CCN(Cc2cc(C(=O)O)c(=O)n3ccccc23)CC1,cell-free assay,,competition with immobilised ligand,1 µM,remaining binding,86%
Nc1ncc(-c2nc(N3CCOCC3)nc(N3CCOCC3)n2)c(C(F)F)n1,binding,,competition with immobilised ligand,10 µM,remaining binding,63%
COc1cc(Nc2ncc(F)c(Nc3ccc4c(n3)NC(=O)C(C)(C)O4)n2)cc(OC)c1OC,binding,,competition with immobilised ligand,10 µM,inhibition,91%
C#Cc1n[nH]c2c(-c3cn(C(C)c4ccccn4)c(=O)[nH]c3=O)cc(F)cc12 (centres unmarked),enzyme activity,inhibitor,,1 µM,inhibition,3.4%
Cn1cc(-c2cc(F)cc(N3CCn4c(cc5c4CCCC5)C3=O)c2CO)cc(Nc2ccc(N3CCN(C4COC4)CC3)cn2)c1=O,enzyme activity,inhibitor,,0.1 µM,inhibition,5%
COc1ncccc1-c1cnn2ccc(N3CCN(C(=O)OC(C)C)CC3)nc12,binding,,competition with immobilised ligand,1 µM,remaining binding,100%
